Reference: BindingDB's records for doi:10.1021/jm001079l (Umr 8525 Cnrs - Universit&#233, 2001)

Molecular target: Trypanothione reductase (Trypanosoma cruzi, UniProt P28593)
Test: Inhibitory activity against Trypanosoma cruzi trypanothione disulfide reductase, assay in presence of 57 uM T(S)2.
Procedure, shortened: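 Assay contained 250 µM NADPH, 57 µM T(S)₂, inhibitor at 0.3–50 µM and 1% DMSO final. Started with enzyme; NADPH loss followed at 340 nm. IC50 in duplicate.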

Chain of Trypanothione reductase (P28593 whole entry): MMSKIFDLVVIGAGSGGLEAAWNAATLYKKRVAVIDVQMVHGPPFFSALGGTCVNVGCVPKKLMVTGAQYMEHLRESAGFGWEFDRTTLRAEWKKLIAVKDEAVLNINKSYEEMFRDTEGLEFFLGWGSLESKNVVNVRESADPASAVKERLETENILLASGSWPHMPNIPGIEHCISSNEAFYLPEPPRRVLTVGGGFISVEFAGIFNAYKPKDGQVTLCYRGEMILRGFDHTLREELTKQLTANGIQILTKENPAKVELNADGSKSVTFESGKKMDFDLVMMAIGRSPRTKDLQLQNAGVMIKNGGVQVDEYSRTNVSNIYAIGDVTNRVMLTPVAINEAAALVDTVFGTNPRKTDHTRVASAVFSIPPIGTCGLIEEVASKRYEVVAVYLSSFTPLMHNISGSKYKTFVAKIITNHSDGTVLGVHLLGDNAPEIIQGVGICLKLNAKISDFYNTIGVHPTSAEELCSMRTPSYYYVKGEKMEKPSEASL

IC50 [µM]	Compound
28	Cc1c(N=CCCNCCCCNCCCN)c(O)c2c(O)cccc2c1O
> 57	Cc1c(N=CCCCN)c(O)c2ccccc2c1O [2-(4-Amino-butylamino)-3-methyl-[1,4]naphthoquinone]
> 57	Cc1c(N=CCCN2CCN(C)CC2)c(O)c2ccccc2c1O [2-Methyl-3-[3-(4-methyl-piperazin-1-yl)-propylamino]-[1,4]naphthoquinone]
> 57	Cc1c(N=CCCC=Nc2c(C)c(O)c3ccccc3c2O)c(O)c2ccccc2c1O [2-methyl-3-[4-(3-methyl-1,4-dioxo-1,4-dihydro-2-naphthalenylamino)butylamino]-1,4-dihydro-1,4-naphthalenedione]
28	Cc1c(N=CCCNCCCCNCCCN)c(O)c2ccccc2c1O [2-{3-[4-(3-Amino-propylamino)-butylamino]-propylamino}-3-methyl-[1,4]naphthoquinone]
> 57	Cc1c(N=CCCCN)c(O)c2c(O)cccc2c1O [3-(4-Amino-butylamino)-5-hydroxy-2-methyl-[1,4]naphthoquinone]
2.9	Cc1c(C=CC(=O)NCCCCNCCCNC(=O)C=Cc2c(C)c(O)c3cccc(O)c3c2O)c(O)c2c(O)cccc2c1O [3-(8-Hydroxy-3-methyl-1,4-dioxo-1,4-dihydro-naphthalen-2-yl)-N-(4-{3-[3-(8-hydroxy-3-methyl-1,4-dioxo-1,4-dihydro-naphthalen-2-yl)-propionylamino]-propylamino}-butyl)-propionamide]
> 50	Cc1c(C=CC(=O)O)c(O)c2c(O)cccc2c1O [3-(8-Hydroxy-3-methyl-1,4-dioxo-1,4-dihydro-naphthalen-2-yl)-propionic acid]
> 50	CN1CCN(CCCNC(=O)C=Cc2c(CCC(=O)NCCCN3CCN(C)CC3)c(O)c3cccc(O)c3c2O)CC1 [3-(8-Hydroxy-3-{2-[3-(4-methyl-piperazin-1-yl)-propylcarbamoyl]-ethyl}-1,4-dioxo-1,4-dihydro-naphthalen-2-yl)-N-[3-(4-methyl-piperazin-1-yl)-propyl]-propionamide]
11	Cc1c(C=CCC(=O)NCCCNCCCNC(=O)CC=Cc2c(C)c(O)c3ccccc3c2O)c(O)c2ccccc2c1O [4-(3-Methyl-1,4-dioxo-1,4-dihydro-naphthalen-2-yl)-N-(3-{3-[4-(3-methyl-1,4-dioxo-1,4-dihydro-naphthalen-2-yl)-butyrylamino]-propylamino}-propyl)-butyramide]
11	CN1CCN(CCCNC(=O)CC=Cc2c(CCCC(=O)NCCCN3CCN(C)CC3)c(O)c3cccc(O)c3c2O)CC1 [4-(5-Hydroxy-3-{3-[3-(4-methyl-piperazin-1-yl)-propylcarbamoyl]-propyl}-1,4-dioxo-1,4-dihydro-naphthalen-2-yl)-N-[3-(4-methyl-piperazin-1-yl)-propyl]-butyramide]
2.3	Cc1c(C=CCC(=O)NCCCN2CCN(CCCNC(=O)CC=Cc3c(C)c(O)c4cccc(O)c4c3O)CC2)c(O)c2c(O)cccc2c1O [4-(8-Hydroxy-3-methyl-1,4-dioxo-1,4-dihydro-naphthalen-2-yl)-N-[3-(4-{3-[4-(8-hydroxy-3-methyl-1,4-dioxo-1,4-dihydro-naphthalen-2-yl)-butyrylamino]-propyl}-piperazin-1-yl)-propyl]-butyramide]
> 50	Cc1c(C=CCC(=O)O)c(O)c2c(O)cccc2c1O [4-(8-Hydroxy-3-methyl-1,4-dioxo-1,4-dihydro-naphthalen-2-yl)-butyric acid]
> 57	Cc1c(N=CCCN2CCN(C)CC2)c(O)c2c(O)cccc2c1O [5-Hydroxy-2-methyl-3-[3-(4-methyl-piperazin-1-yl)-propylamino]-[1,4]naphthoquinone]
> 50	O=C(O)CCCC=Cc1c(CCCCCC(=O)O)c(O)c2ccccc2c1O [6-[3-(5-Carboxy-pentyl)-1,4-dioxo-1,4-dihydro-naphthalen-2-yl]-hexanoic acid]
> 50	Cc1c(CC=NC(=O)OC(C)(C)C)c(O)c2ccccc2c1O [[2-(3-Methyl-1,4-dioxo-1,4-dihydro-naphthalen-2-yl)-ethyl]-carbamic acid tert-butyl ester]
> 25	Cc1c(CC=NC(=O)OC(C)(C)C)c(O)c2c(O)cccc2c1O [[2-(8-Hydroxy-3-methyl-1,4-dioxo-1,4-dihydro-naphthalen-2-yl)-ethyl]-carbamic acid tert-butyl ester]
> 25	Cc1c(C=CCNC(=O)OC(C)(C)C)c(O)c2c(O)cccc2c1O [[3-(8-Hydroxy-3-methyl-1,4-dioxo-1,4-dihydro-naphthalen-2-yl)-propyl]-carbamic acid tert-butyl ester]
